Screening results from PubChem.
HSP90 inh: inhibitors of HSP90 luciferase refolding in rabbit reticulocyte lysate. luciferase refolding luminescence, 3 h. inhibition, % at 5.6 µM. 0.91% of 290,000 active;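 active means inhibition above the screen-wide mean plus 3 SD, computed separately per campaign, cut at about 16% in these data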;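 further: inhibitors lower the luminescence because luciferase stays unfolded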
SENP8 block-1: inhibitors of human SENP8 protease. purified SENP8, Z-RLRGG-aminoluciferin cleavage, luminescence. inhibition, % at 10 µM. AID 2540. 1.2% of 330,000 active; in the data active means inhibition above about 50%
Target sequence (Q96LD8 whole entry, looked up): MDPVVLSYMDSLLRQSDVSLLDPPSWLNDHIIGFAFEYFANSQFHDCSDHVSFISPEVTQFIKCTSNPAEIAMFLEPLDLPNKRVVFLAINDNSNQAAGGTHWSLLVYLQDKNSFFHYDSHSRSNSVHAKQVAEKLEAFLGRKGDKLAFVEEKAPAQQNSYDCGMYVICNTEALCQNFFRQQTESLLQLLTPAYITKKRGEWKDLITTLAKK
SENP8 block-2: inhibitors of human SENP8 protease. Q96LD8. recombinant SENP8, Nedd8 substrate fluorescence. inhibition, % at 20 µM. 0.64% of 360,000 active; in the data active means inhibition mostly above about 40%, no sharp cut-off; inactive means mostly below about 27%
SENP6 block: inhibitors of human SENP6 protease | 1.8% of 330,000 active | AID 2599 | inhibition, % at 10 µM | Q9GZR1 | Recombinant SENP6 catalytic domain, aminoluciferin luminescence;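 active means inhibition above about 50% at the single tested dose, limit read from the data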
Target sequence (Q9GZR1 628-1112 limits assumed): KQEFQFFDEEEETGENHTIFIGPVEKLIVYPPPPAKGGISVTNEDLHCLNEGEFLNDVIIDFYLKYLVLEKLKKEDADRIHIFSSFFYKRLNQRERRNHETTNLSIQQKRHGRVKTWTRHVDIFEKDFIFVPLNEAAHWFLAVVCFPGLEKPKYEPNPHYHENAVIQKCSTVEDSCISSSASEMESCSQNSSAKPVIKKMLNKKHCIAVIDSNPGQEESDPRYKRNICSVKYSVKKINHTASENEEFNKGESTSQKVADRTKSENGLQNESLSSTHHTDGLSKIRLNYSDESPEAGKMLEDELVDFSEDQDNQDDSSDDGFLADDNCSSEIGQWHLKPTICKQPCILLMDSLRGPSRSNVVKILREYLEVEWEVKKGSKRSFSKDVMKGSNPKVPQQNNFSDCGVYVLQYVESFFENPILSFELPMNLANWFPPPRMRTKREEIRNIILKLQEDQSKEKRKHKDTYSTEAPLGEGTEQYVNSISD
SENP7 block: SENP7 protease inhibition | inhibition, % at 5 µM | 1.5% of 330,000 active | recombinant SENP7, Z-RLRGG-aminoluciferin luminescence, 40 min;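 active means inhibition above about 50% at the single test dose, limit read from the data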
SENP1 FRET inh: inhibitors of human SENP1 SUMO protease catalytic domain; recombinant SENP1 catalytic domain, CyPet-SUMO1-YPet FRET cleavage; inhibition, % at 10 µM; 0.21% of 360,000 active; Q9P0U3;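 active means inhibition at least 30% at 10 µM, raw YFP signal under a set limit, fluorescence ratio 0.5 to 1.5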
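Assay system: hSENP1 catalytic domain, recombinant. Amount: SENP1 enzyme, 20 pM final. Schedule: 50 min reaction, RT, dark. Technique: FRET, CFP and YFP emission. Control set: no-enzyme wells low, DMSO-plus-enzyme wells high control.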
HSP90 confirm: confirmation of HSP90 inhibitors. rabbit reticulocyte lysate, luciferase refolding luminescence, 3 h. 64% of 2,300 active. inhibition, % at 5.9 µM. shares compounds with HSP90 inh. AID 1846; in the data active means inhibition above about 18%
FLuc counter: blocks native firefly luciferase in HSP90 counter-screen. shares compounds with HSP90 inh. inhibition, % at 5.9 µM. purified native firefly luciferase, luminescence. 48% of 2,300 active;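 active means inhibition above the mean inhibition of all tested sample wells plus 3 SD, cut at about 10% in these data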
SENP8 conf: confirmation of human SENP8 protease inhibitors. AID 488912. 40% of 6,200 active. inhibition, % at 12.5 µM. shares compounds with SENP7 block. Recombinant SENP8, Z-RLRGG-aminoluciferin luminescence, 60 min;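 active means mean inhibition across replicates above about 50%, limit read from the data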
SENP6 conf: human SENP6 inhibition, confirmed; shares compounds with SENP7 block; recombinant SENP6, Z-RLRGG-aminoluciferin luminescence; inhibition, % at 12.5 µM; 58% of 6,200 active
SENP7 confirm: confirmation of human SENP7 protease inhibitors. shares compounds with SENP7 block. recombinant SENP7, Z-RLRGG-aminoluciferin luminescence, 40 min. inhibition, % at 12.5 µM. 69% of 6,200 active
Casp3 select: inhibits human caspase-3 in SENP selectivity test | AID 488918 | purified caspase-3, Z-DEVD-aminoluciferin luminescence, 60 min | 60% of 6,200 active | shares compounds with SENP7 block | inhibition, % at 12.5 µM;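 active means mean inhibition above about 50%, limit read from the data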
SENP luc ctr: interferes with luciferase luminescence in SENP counter-screen; 39% of 6,200 active; shares compounds with SENP7 block; Pre-incubated SENP8/Z-RLRGG-aminoluciferin, luciferase luminescence interference; inhibition, % at 12.5 µM;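 active means mean inhibition above about 50% when retested at one dose, limit read from the data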
A number is an active result; i = inactive; nt = no result given. In the library only some 2.9% were active in any assay of this set; here they are far more common.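 How the source made its calls, unless noted: active means mean inhibition above about 50% in the one-dose retest (limit read from the data); inactive means the rest.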

SMILES	HSP90 inh	SENP8 block-1	SENP8 block-2	SENP6 block	SENP7 block	SENP1 FRET inh	HSP90 confirm	FLuc counter	SENP8 conf	SENP6 conf	SENP7 confirm	Casp3 select	SENP luc ctr
Cc1cc(=O)[nH]c(N/N=C/c2ccccc2Cl)n1	i	i	i	i	i	i	nt	nt	nt	nt	nt	nt	nt
c1ccc(-c2nc3nc4ccccc4nc3n2Cc2ccco2)cc1	i	i	i	i	i	i	nt	nt	nt	nt	nt	nt	nt
O=C(O)c1ccc(N/N=C/c2ccc(-c3ccccc3Cl)o2)cc1	53	97	i	98	88	i	60	46	99	100	103	66	97
Brc1ccc(-c2nc(-c3ccccn3)no2)o1	44	87	i	89	89	i	60	55	93	94	101	96	92
O=C(/C=C/c1cccc(Cl)c1)Nc1ccncc1	i	i	i	i	i	i	nt	nt	nt	nt	nt	nt	nt
O=C(Nc1ccon1)c1ccc(Br)s1	i	i	i	i	i	i	nt	nt	nt	nt	nt	nt	nt
Cc1cc(C)n2nc(SCC(=O)NC3CCCCC3)nc2n1	i	i	i	i	i	i	nt	nt	nt	nt	nt	nt	nt
Cc1oc(-c2nc3ccccc3n2C)cc1C(=O)c1ccccc1	17	85	i	94	i	i	57	46	94	94	101	94	93
COc1ccccc1-c1nc(-c2ccccn2)no1	47	93	i	96	99	i	78	65	i	99	102	99	97
COc1ccc(-c2cc(C(=O)N3CCCC3)no2)cc1	38.8	i	i	73.7	53.3	i	57.1	42.2	i	51.8	86.3	80.0	i
Cc1cc(O)ccc1Nc1nc2ccccc2nc1Nc1ccc(O)cc1C	i	i	i	i	i	i	nt	nt	nt	nt	nt	nt	nt
COc1cc(/C=N/Nc2nc3ccccc3s2)cc([N+](=O)[O-])c1O	29	58	42	i	i	i	i	i	i	i	i	i	i
O=C(CC1Nc2ccccc2NC1=O)NCCc1ccccc1 (stereo not given)	i	i	i	i	i	i	nt	nt	nt	nt	nt	nt	nt
Cc1ccn2cc(-c3ccc(Br)cc3)nc2c1	39.8	94.1	i	91.5	97.2	i	59.8	62.1	55.9	94.0	96.2	93.7	i
CC(C)(C)C(=O)Nc1ccc(C(=O)Nc2cccc(Oc3ccc(C(=O)O)c(C(=O)O)c3)c2)cc1	i	i	i	i	i	i	nt	nt	nt	nt	nt	nt	nt
COc1ccc(/C=N/Nc2ccc(C(=O)O)cc2)cc1Br	60	97	i	95	100	i	76	76	99	100	102	98	98
COc1ccc(-c2nc3ccccc3[nH]2)cc1	20	95	i	94	97	i	47	33	96	98	103	98	96
S=C(Nc1ccc(Br)cc1Cl)N1CCN(c2ccccn2)CC1	i	i	i	i	i	i	nt	nt	nt	nt	nt	nt	nt
CCc1ccc(S(=O)(=O)N2CCN(C(=O)c3cccnc3)CC2)cc1	i	i	i	i	i	i	nt	nt	nt	nt	nt	nt	nt
Cc1ccc(C(=O)Nc2ncc(C)s2)s1	28.6	i	i	60.8	57.5	i	50.0	39.9	54.1	54.8	86.5	80.1	i
CC(=NCc1ccco1)c1c(C)[nH]n(-c2nc3ccccc3s2)c1=O	32	i	i	65	i	i	50	16	i	i	73	i	i
Cc1cc(C)c(NC(=O)C2CCN(S(C)(=O)=O)CC2)c(C)c1	nt	nt	i	nt	nt	i	nt	nt	nt	nt	nt	nt	nt
CCC(=O)Nc1cc2nn(-c3ccc(C)cc3)nc2cc1C	51	i	i	i	51	i	75	67	i	i	i	i	i
CCOc1ccc(-c2cn3ccccc3n2)cc1	27	66	i	i	72	i	64	47	86	85	96	90	84
O=C(Cc1ccc(NC(=O)C2CCN(C(=O)C3CCC3)CC2)cc1)Nc1ccc(C(=O)N2CCOCC2)cc1	nt	nt	i	nt	nt	i	nt	nt	nt	nt	nt	nt	nt
SMILES	HSP90 inh	SENP8 block-1	SENP8 block-2	SENP6 block	SENP7 block	SENP1 FRET inh	HSP90 confirm	FLuc counter	SENP8 conf	SENP6 conf	SENP7 confirm	Casp3 select	SENP luc ctr
S=C(Cc1cccnc1)N1CCOCC1	i	i	i	i	i	i	nt	nt	nt	nt	nt	nt	nt
Cc1oc(-c2ccc(C(F)(F)F)cc2)nc1CN(Cc1ccccn1)C[C@@H]1CCC(=O)N1	i	i	i	i	i	i	nt	nt	nt	nt	nt	nt	nt
O=C(c1cc(-c2ccc(Cl)cc2Cl)on1)N1CCOCC1	30	i	i	62	i	i	46	43	i	i	85	72	51
O=S1(=O)C=C(Sc2nnc(-c3ccccc3)o2)c2ccccc21	i	i	i	i	i	i	nt	nt	nt	nt	nt	nt	nt
Cc1ccsc1/C=N/Nc1cccc(C(=O)O)c1	64.8	97.2	i	97.9	99.7	i	94.0	91.5	98.0	98.9	102.2	97.4	97.8
COCCn1c(SCc2cccc(F)c2)nc2cc(C(=O)OC)ccc2c1=O	i	i	i	i	i	i	nt	nt	nt	nt	nt	nt	nt
COc1ccc(/C=N/Nc2ccc(C(=O)O)cc2)cc1OC	35	82	i	95	86	i	44	29	89	88	99	90	83
COc1ccc2cc3cc(C(=O)N4CCCCCC4)oc3nc2c1	17.1	78.9	i	76.6	86.9	i	40.4	22.1	i	81.9	96.6	69.2	i
Cc1ccc(-c2nc(C)c(C(=O)O)s2)cc1	75	93	i	95	98	i	85	17	99	100	103	92	98
Cc1ccc2nc(-c3ccccn3)[nH]c2c1	46.3	83.4	i	90.4	91.1	i	60.8	51.2	91.8	91.4	100.0	96.4	90.9
O=C(O)c1cccc(-c2nc3ccccc3[nH]2)c1	73	94	i	94	99	i	80	60	96	97	100	89	96
COCC(=O)N1CCC(n2nccc2NC(=O)c2ccccc2OC)CC1	i	i	i	i	i	i	nt	nt	nt	nt	nt	nt	nt
O=C(/C=C/c1ccc(Cl)c(Cl)c1)Nc1cccnc1	nt	i	i	i	i	i	nt	nt	nt	nt	nt	nt	nt
